The source of these data is publication PMC3586205 (European journal of pharmacology, 2012).

Assay [1] relates to spontaneous activity in mice. Kind of assay: Spontaneous. The format is in vivo. The procedure, abridged:
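Separate groups of mice per dose were injected i.v. with vehicle (ethanol:Emulphor-620:saline 1:1:18) or test compound. Five minutes later each was placed in an activity chamber for 10 min. Total photobeam interruptions were counted and expressed as % inhibition of the vehicle group. ED50s were derived by log-dose linear regression, taking 90% inhibition as maximal.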

Assay [2] deals with rectal temperature in mice. The assay can be described thus: Rectal temperature, mouse test battery. The format is in vivo.
Assay [3] relates to tail flick latency in mice. Kind of assay: Tail flick antinociception, mouse test battery. It is filed as in vivo. The procedure, abridged: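 Baseline tail-flick latency was taken to radiant heat (bright light) before i.v. injection of vehicle (ethanol:Emulphor-620:saline 1:1:18) or test compound. Latency was re-measured 20 min post-injection with a 10 s cutoff. Result expressed as %MPE = [(test−control latency)/(10−control)] × 100, separate groups per dose.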

Assay [4] addresses T1, human cannabinoid CB1 receptor (Homo sapiens, UniProt P21554). The assay can be described thus: Cannabinoid CB1 receptor radioligand binding, displacement of [3H]CP55,940. For orientation: Loss of bound radioactivity is the signal in a displacement assay; it reports binding, not function.
In assay [5] the test system is food intake in mice. Kind of assay: Feeding behavior: 1-h food intake after 24-h food deprivation. The format is in vivo. The settings on record: for decrease in feeding compared to vehicle: 60 min pre-session, significant.
Assay [6] addresses T2, human cannabinoid CB2 receptor (Homo sapiens, UniProt P34972). The assay can be described thus: Cannabinoid CB2 receptor radioligand binding, displacement of [3H]CP55,940. In outline: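 CHO cells stably expressing human CB2 receptor; membranes made in 50 mM Tris-HCl, 3 mM MgCl2, 1 mM EGTA, pH 7.4. Membrane (10 μg protein) incubated with 1 nM [3H]CP55,940 and varying test compound in 50 mM Tris-HCl pH 7.4, 3 mM MgCl2, 0.2 mM EGTA, 0.5% BSA, 60 min at 30 °C. Non-specific binding was taken with 1 μM unlabeled CP55,940. Bound and free were separated by GF/B filtration with cold Tris-BSA washes, then counted by liquid scintillation.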

In assay [7] the test system is ring immobility in mice. Kind of assay: Ring immobility, mouse test battery. The format is in vivo. The settings on record: 30 mg/kg i.v.
In assay [8] the test system is cannabinoid agonist-like effects in mice. Kind of assay: In vivo test battery. Particulars: doses up to 30 mg/kg (heterodimer 6b i.p.). In outline:
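Separate groups of mice per dose received test compound in 95% sesame oil/5% dimethylacetamide i.p. Rectal temperature and baseline tail-flick latency were taken before injection. At 40 min mice were put in photobeam activity chambers for 5 min. Tail-flick and temperature were re-measured immediately on removal. Ring immobility was not run.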

Assay [9] deals with T2, human cannabinoid CB2 receptor. Particulars: read-out: CB2 Ki (± SEM), displacement of [3H]CP55,940, cited from earlier work.
Assay [10] concerns spontaneous activity in mice. The settings on record: cited from earlier work.
The subject of assay [11] is tail flick latency in mice. The settings on record: 30 mg/kg i.v.; ref Wiley et al. (2011); cited from earlier work.
The subject of assay [12] is rectal temperature in mice. Particulars: cited from earlier work.
The subject of assay [13] is cannabinoid agonist-like effects in mice. The settings on record: ref Wiley et al. (2011); cited from earlier work.
For assay [14], the target named is T1, human cannabinoid CB1 receptor. Particulars: cited from earlier work.
Assay [15] deals with food intake in mice. Particulars: ref Wiley et al., cited from earlier work; for dose (as low as) that suppressed eating: same food intake protocol, 2005.
The test system of assay [16] is ring immobility in mice. Particulars: i.v.; ref Wiley et al. (2012); cited from earlier work.
Setting [17] is: read-out: CB1 Ki (± SEM), displacement of [3H]CP55,940.
Setting [18] is: i.p., doses not stated in text (Fig. 2).
The mark [19] stands for this setting: 30 mg/kg i.v., ref Wiley et al. (2011).
Setting [20] is: read-out: CB1 receptor binding affinity Ki, ref Wiley et al., 2005.
Setting [21] is: present study and H.A. Navarro, personal communication.

pKi: −log10 of the molar value. “Also recorded” adds a separate entry of the source. Where two headings read alike, the source gives them in different places.

T1 sequence (P21554 whole entry): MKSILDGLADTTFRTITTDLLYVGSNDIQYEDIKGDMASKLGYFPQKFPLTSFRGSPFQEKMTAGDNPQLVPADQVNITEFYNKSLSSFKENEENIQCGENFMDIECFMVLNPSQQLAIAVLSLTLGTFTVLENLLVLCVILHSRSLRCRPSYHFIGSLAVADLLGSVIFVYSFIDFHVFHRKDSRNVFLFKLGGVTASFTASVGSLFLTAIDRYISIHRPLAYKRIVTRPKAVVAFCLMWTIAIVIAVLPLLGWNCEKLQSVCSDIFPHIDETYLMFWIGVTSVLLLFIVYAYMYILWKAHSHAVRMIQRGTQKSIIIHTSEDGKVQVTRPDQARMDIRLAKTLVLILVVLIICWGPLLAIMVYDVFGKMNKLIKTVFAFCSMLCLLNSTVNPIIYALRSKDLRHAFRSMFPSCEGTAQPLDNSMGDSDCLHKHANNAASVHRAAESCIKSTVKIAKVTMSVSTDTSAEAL
T2 sequence (P34972 whole entry): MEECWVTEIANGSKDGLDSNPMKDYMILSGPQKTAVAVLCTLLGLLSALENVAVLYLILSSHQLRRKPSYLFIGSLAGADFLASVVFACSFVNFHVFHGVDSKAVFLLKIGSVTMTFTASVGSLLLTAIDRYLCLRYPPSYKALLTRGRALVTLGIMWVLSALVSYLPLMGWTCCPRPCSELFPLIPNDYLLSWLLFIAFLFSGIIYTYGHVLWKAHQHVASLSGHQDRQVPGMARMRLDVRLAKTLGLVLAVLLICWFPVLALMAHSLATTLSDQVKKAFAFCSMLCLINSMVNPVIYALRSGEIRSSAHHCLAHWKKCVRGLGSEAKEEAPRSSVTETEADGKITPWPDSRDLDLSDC

As a reminder, the pKi is the negative decadic logarithm of the Ki, by convention in mol/L. With `CC1=CC[C@@H]2[C@@H](C1)c1c(O)cc(C(C)(C)CCCCC(=O)NCCc3ccc(S(N)(=O)=O)cc3)cc1OC2(C)C` [Compound O-606, 6-[(6aR,10aR)-1-hydroxy-6,6,9-trimethyl-6a,7,10,10a-tetrahydro-6H-benzo[c]chromen-3-yl]-6-methyl-N-(4-sulfamoyl-phenyethyl)heptanamide], in [1] (100 mg/kg i.v.), the “SA, % inhibition of activity of vehicle control group (maximum effect)” value (“SA, % inhibition” below) was 60% (100). Moreover, in assay [2] (100 mg/kg i.v.), the “RT (maximum effect)” value was “inactive (100)”. For the same molecule, the “%MPE tail flick (maximum effect)” value in assay [3] (100 mg/kg i.v.) is “inactive (100)”. In addition, the pKi in [4] (setting [17]) is 7.54. Moreover, in assay [5] (setting [18]), the “effect on food intake” value is reported as “failed to affect food intake”.
For `O=C(NN1CCCCC1)c1nn(-c2ccc(Cl)cc2Cl)c2cc(Br)ccc12` [Compound O-1654, 6-bromo-1-(2,4-dichlorophenyl)–N-(piperidin-1-yl)-1H-indazole-3-carboxamide], the negative logarithm of the Ki (pKi) is 6.06 in assay [4] and 5.93 in [6]. Moreover, the “effect on food intake” value in assay [5] (doses up to 100 mg/kg i.p.) is recorded as “did not affect food intake”.
Consider `CC1=CC[C@@H]2[C@@H](C1)c1c(O)cc(C(C)(C)CCCCCC(=O)NCCc3ccc(S(N)(=O)=O)cc3)cc1OC2(C)C` [Compound O-1689, 7-[(6aR,10aR)-1-hydroxy-6,6,9-trimethyl-6a,7,10,10a-tetrahydro-6H-benzo[c]chromen-3-yl]-7-methyl-N-(4-sulfamoylphenethyl]octanamide], for which the “SA, % inhibition” value in [1] (30 mg/kg i.v.) is reported as 46% (30). The “%MPE tail flick (maximum effect)” value in [3] (30 mg/kg i.v.) was “inactive (30)”. In assay [4], this molecule gave a negative-log Ki (pKi) of 7.42. Moreover, the “effect on food intake” value in assay [5] (setting [18]) is “failed to affect food intake”.
With `CC1=CC[C@@H]2[C@@H](C1)c1ccc(CC#CCCCC(=O)NCCc3ccc(S(N)(=O)=O)cc3)cc1OC2(C)C` [Compound O-1720], the negative-log Ki (pKi) in [4] (setting [17]) is 6.04; in assay [6] (read-out: CB2 Ki (± SEM), displacement of [3H]CP55,940), 6.10. For the same molecule, in assay [5] (100 mg/kg i.p.), the “decrease in feeding compared to vehicle” value is recorded as 24%. In [5] (i.p.), the “dose that significantly decreased feeding” value is on record as 100 mg/kg.
As for `CCCc1cc(C(=O)NN2CCCCC2)cc(-c2ccc(Cl)cc2Cl)c1-c1ccc(Cl)cc1` [Compound O-1788, 4-(4-chlorophenyl)-3-(2,4-dichlorophenyl)–N-(piperidin-1-yl)-5-propylbenzamide], the “SA, % inhibition” value in assay [1] (30 mg/kg i.v.) is “inactive (30)”. Also, the “RT, change in rectal temperature (maximum effect)” value in assay [2] (30 mg/kg i.v.) is “inactive (30)”. Moreover, in [3] (30 mg/kg i.v.), the “%MPE tail flick (maximum effect)” value is “inactive (30)”. Moreover, in assay [4], the pKi is 6.78. For the same molecule, the “RI (maximum effect)” value in [7] was “inactive (30)”. Further, the “activity in test battery when tested alone” value in [8] was “inactive”. The “decrease in feeding compared to vehicle” value in assay [5] (56 mg/kg i.p.) is reported as 56%.
For the molecule `CC1=CCC2C(C1)c1c(O)cc(CC#CCCCNS(C)(=O)=O)cc1OC2(C)C` (stereo not drawn) [Compound O-2050, 3-(6′-methane-sulfamidohex-2-yne)-Δ^8-tetrahydrocannabinol], the negative-log Ki (pKi) was 9.70 in assay [9] (ref Wiley et al. (2011)) and 8.60 in assay [14] (read-out: CB1 Ki (± SEM)). In addition, in assay [10] (setting [19]), the “SA, % inhibition” value is on record as 69% (30). Also, the “%MPE tail flick (maximum effect)” value in [11] was “inactive (30)”. Further, the “RT (maximum effect)” value in assay [12] (setting [19]) is “inactive (30)”. For the same molecule, the “profile in test battery” value in [13] was “did not affect responses in the in vivo test battery”. The “effect on food intake” value in assay [15] (same procedure, 2011) is listed as “decrease food intake”.
Turning to `Cc1c(C(=O)NN2CCCCC2)nn(-c2ccc(Cl)cc2Cl)c1-c1ccc(CCCCCN=[N+]=[N-])cc1` [Compound O-3257, 5-(4-(5-azidopentyl)phenyl)-1-(2,4-dichlorophenyl)-4-methyl-N-(piperidin-1-yl)-1H-pyrazole-3-carboxamide, reference compound], the pKi in assay [14] (setting [20]) was 8.66. In addition, the “dose (as low as) that suppressed eating” value in [15] is recorded as 1 mg/kg.
On to `Cc1c(C(=O)NN2CCCCC2)nn(-c2ccc(Cl)cc2Cl)c1-c1ccc(CCCCC[N+](=O)[O-])cc1` [Compound O-3259, 1-(2,4-dichlor-ophenyl)-4-methyl-5-(4-(5-nitropentyl)phenyl)–N-(piperidin-1-yl)-1H-pyrazole-3-carboxamide, reference compound], for which, in [14] (setting [20]), the negative-log Ki (pKi) was 8.92. The “dose (as low as) that suppressed eating” value in [15] is reported as 1 mg/kg.
On to `Cc1c(C(=O)NCCCCCCCN(C)CCCCCCCNC(=O)c2nn(-c3ccc(Cl)cc3Cl)c(-c3ccc(Cl)cc3)c2C)nn(-c2ccc(Cl)cc2Cl)c1-c1ccc(Cl)cc1` [Heterodimer 6b, N,N′-[(methylimino)diheptane-7,1-diyl]bis[5-(4-chlorophenyl)-1-(2,4-dichlorophenyl)-4-methyl-1H-pyrazole-3-carboxamide]], for which the “activity in test battery when tested alone” value in [8] is “inactive”. Moreover, the “effect on food intake” value in assay [5] (doses up to 30 mg/kg i.p.) is “failed to alter food intake”.
For Hemopressin [reference compound], the “displacement of [3H]CP55,940 from CB1 receptors” value in assay [4] (setting [21]) is listed as “failed to displace”. The “displacement of [3H]CP55,940 from CB2 receptors” value in [6] (setting [21]) is on record as “failed to displace”. The “effect on food intake” value in assay [5] (doses up to 3 mg/kg i.p.) was “did not affect food intake; also recorded: did not affect feeding”.
Regarding “N-allyl carboxamide analog [Compound O-4373]”, the pKi is 5.77 in assay [9] (ref Wiley et al. (2012)) and 6.83 in [14] (read-out: CB1 Ki (± SEM), displacement of [3H]CP55,940, ref Wiley et al. (2012)). Further, the “SA ED50 (95% confidence limits)” value in [10] (i.v., ref Wiley et al. (2012)) is 2.3 (1.0–5.2) mg/kg. The “RT ED50 (95% confidence limits)” value in assay [12] (i.v., ref Wiley et al. (2012)) is 2.9 (2.1–5.0) mg/kg. Further, the “decrease in feeding compared to vehicle” value in assay [5] (30 mg/kg i.p.) came out at 73%. In [16], the “RI ED50 (95% confidence limits)” value is 4.2 (2.5–7.0) mg/kg.
